ChEMBL document CHEMBL1128444 (J Med Chem, 1995)

Experiments:
[1] = molecular target: T1, Sodium-dependent dopamine transporter (Rattus norvegicus, UniProt P23977); test: Binding affinity at the Dopamine transporter in rat striata by inhibition of 0.5 nM [3H]WIN-35428 binding
[2] = molecular target: T2, Norepinephrine transporter (Rattus norvegicus, UniProt Q9WTR4); test: Inhibition of [3H]NE uptake by rat frontal cortex Norepinephrine transporter; format: tissue-based
Method in brief: (§1)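 Rat frontal cortex synaptosomes were used at 10 mg/mL tissue with 5 nM final [3H]norepinephrine and 10 μM pargyline in Krebs phosphate buffer, pH 7.4. Incubation was 3 min at 30 °C, followed by filtration and scintillation counting. Nonspecific uptake was defined with 1 μM desipramine. Three or four experiments were run in triplicate, and Ki was derived by Cheng–Prusoff.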

[3] = molecular target: T2, Norepinephrine transporter; test: Binding affinity at the Norepinephrine transporter in rat frontal cortex by inhibition of 0.5 nM [3H]nisoxetine binding; format: tissue-based
[4] = molecular target: T3, Sodium-dependent serotonin transporter (Rattus norvegicus, UniProt P31652); test: Binding affinity at the Serotonin transporter in rat midbrain by inhibition of 0.5 nM [3H]-paroxetine binding; format: tissue-based
[5] = molecular target: Monoamine transporters; Norepininephrine & dopamine (Rattus norvegicus) (UniProt P23977+Q9WTR4); test: Ratio of IC50 value against NE to that of DA transporters; format: protein assay
Method in brief: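 Competition binding against 0.5 nM [3H]WIN 35,428 (DA transporter) or 0.5 nM [3H]nisoxetine (NE transporter). The IC50 is the mean ± standard error of three or four experiments, each run in triplicate. Selectivity ratios are NE/DA or 5-HT/DA quotients of the IC50 values.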

[6] = molecular target: T4, Monoamine transporters; serotonin & dopamine (Rattus norvegicus) (UniProt P31652+P23977); test: Ratio of IC50 value against Serotonin transporter to that of dopamine transporter; format: protein assay
[7] = molecular target: T1, Sodium-dependent dopamine transporter; test: Inhibition of [3H]DA uptake by rat striatal dopamine transporter
Method in brief: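 Rat striatal crude synaptosomes were prepared from male Sprague–Dawley rats by 0.32 M sucrose homogenisation and centrifugation at 800g then 2000g. Each tube held 1.5 mg tissue, 0.5 nM [3H]dopamine and 10 μM pargyline in Krebs phosphate buffer, pH 7.4, with dextrose and ascorbate. Incubation was 3 min at 30 °C, followed by filtration and scintillation counting. Nonspecific uptake was defined with 1 μM mazindol. Three or four experiments were run in triplicate, and Ki was derived by Cheng–Prusoff.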

[8] = molecular target: T3, Sodium-dependent serotonin transporter; test: Inhibition of [3H]- 5-HT uptake in Serotonin transporter using serotonin uptake assay in rat midbrain tissue; format: tissue-based
Method in brief: as §1, with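 “Rat midbrain” for “Rat frontal cortex”, “at 1” for “at 10”, “final [3H]serotonin” for “final [3H]norepinephrine”, “μM citalopram.” for “μM desipramine.”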

[9] = molecular target: T4, Monoamine transporters; serotonin & dopamine (Rattus norvegicus); test: Ratio of IC50 value against 5-HT to that of DA transporters; format: protein assay
[10] = molecular target: T3, Sodium-dependent serotonin transporter; test: Ratio of Ki value towards Serotonin transporter to that of dopamine transporter
Method in brief: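 Rat [3H]uptake into crude synaptosomes in modified Krebs phosphate buffer, pH 7.4, with dextrose, ascorbic acid and 10 μM pargyline, 3 min at 30 °C, filtered and scintillation counted. DA: male Sprague–Dawley striatum, 0.5 nM [3H]dopamine, 1 μM mazindol nonspecific. 5-HT: midbrain, 5 nM [3H]serotonin, 1 μM citalopram nonspecific. Ki by Cheng–Prusoff; 5-HT Ki/DA Ki; 3–4 experiments in triplicate.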

T1 sequence (P23977 whole entry): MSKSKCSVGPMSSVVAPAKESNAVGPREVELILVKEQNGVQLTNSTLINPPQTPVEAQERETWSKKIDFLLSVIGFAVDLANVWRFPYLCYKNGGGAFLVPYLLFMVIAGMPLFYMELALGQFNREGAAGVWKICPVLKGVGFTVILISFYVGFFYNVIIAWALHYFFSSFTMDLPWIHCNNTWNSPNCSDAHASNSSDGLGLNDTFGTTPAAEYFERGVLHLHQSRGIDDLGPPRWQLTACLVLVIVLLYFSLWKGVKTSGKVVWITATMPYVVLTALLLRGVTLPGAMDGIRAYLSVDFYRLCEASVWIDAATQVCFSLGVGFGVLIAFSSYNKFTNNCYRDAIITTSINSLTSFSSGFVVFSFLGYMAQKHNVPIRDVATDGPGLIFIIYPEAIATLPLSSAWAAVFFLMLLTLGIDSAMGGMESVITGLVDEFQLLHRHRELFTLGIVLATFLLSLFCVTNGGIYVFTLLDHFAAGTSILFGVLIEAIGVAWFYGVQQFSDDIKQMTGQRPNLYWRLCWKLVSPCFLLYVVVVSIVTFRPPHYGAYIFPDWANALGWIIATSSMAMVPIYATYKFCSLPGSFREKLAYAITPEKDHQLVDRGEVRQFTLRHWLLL
T4 sequence (P23977 whole entry, looked up): as the sequence (P23977 whole entry) above
T4 sequence (P31652 whole entry, looked up): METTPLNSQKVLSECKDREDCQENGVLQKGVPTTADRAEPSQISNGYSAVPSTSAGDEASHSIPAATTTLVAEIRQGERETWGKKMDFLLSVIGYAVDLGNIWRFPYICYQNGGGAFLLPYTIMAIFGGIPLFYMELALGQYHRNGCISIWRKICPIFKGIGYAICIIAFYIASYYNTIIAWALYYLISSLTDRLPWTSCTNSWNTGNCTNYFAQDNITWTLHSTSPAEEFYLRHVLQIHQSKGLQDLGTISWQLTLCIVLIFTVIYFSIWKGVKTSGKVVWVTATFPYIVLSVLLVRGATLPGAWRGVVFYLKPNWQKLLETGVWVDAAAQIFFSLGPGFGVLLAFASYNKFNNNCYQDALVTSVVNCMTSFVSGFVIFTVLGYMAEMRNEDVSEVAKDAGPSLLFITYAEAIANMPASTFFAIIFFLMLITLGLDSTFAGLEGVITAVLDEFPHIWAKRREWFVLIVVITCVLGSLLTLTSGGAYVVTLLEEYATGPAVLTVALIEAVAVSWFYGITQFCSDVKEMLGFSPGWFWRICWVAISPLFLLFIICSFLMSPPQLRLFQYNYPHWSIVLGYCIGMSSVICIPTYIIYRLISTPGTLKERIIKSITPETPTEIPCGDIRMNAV
T2 sequence (Q9WTR4 whole entry): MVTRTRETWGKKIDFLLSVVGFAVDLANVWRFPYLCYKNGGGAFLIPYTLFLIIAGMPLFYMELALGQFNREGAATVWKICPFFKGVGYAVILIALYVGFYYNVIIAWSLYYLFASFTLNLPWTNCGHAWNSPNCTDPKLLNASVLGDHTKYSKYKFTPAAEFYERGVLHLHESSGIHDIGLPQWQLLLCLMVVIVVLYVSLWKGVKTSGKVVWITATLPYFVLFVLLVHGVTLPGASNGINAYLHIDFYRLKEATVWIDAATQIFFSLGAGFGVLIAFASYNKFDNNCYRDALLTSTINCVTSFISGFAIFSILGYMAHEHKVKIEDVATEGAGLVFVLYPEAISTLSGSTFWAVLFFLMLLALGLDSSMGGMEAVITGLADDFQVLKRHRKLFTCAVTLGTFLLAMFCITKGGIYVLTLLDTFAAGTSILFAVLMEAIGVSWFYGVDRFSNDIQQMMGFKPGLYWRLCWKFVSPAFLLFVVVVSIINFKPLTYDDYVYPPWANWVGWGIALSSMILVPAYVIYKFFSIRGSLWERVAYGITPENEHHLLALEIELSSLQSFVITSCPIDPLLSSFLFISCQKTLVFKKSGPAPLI
T3 sequence (P31652 whole entry): as the sequence (P31652 whole entry, looked up) above

| Structure (SMILES) | IC50 [1] [nM] | Ki [2] [nM] | IC50 [3] [nM] | IC50 [4] [nM] | Ratio [5] | Ratio [6] | Ki [7] [nM] | Ki [8] [nM] | Ratio [9] | Ki [10] [nM] |
| --- | --- | --- | --- | --- | --- | --- | --- | --- | --- | --- |
| CN1C2CCC1C(C(=O)Oc1ccccc1)C(c1ccc(I)cc1)C2 (configuration not stated) | 1.5 | 32.7 | 3790 | 184 | 2580 | 123 | 6.85 | 51.6 | – | – |
| CN1C2CCC1C(C(=O)OC1CC1)C(c1ccc(I)cc1)C2 (configuration not stated) | 0.61 | – | 102 | – | 167 | – | – | – | 25 | – |
| COC(=O)[C@H]1[C@@H](c2ccc(F)cc2)C[C@H]2CC[C@H]1N2C | – | 38.6 | – | 692 | – | – | – | 101 | – | – |
| CN1C2CCC1C(C(N)=O)C(OC(=O)c1ccccc1)C2 (configuration not stated) | 753 | – | 3980 | 13700 | 5.3 | – | – | – | 18 | – |
| CN1C2CCC1C(C(=O)NCO)C(c1ccc(Cl)cc1)C2 (configuration not stated) | 2.05 | – | 144 | – | 47 | – | – | – | 48 | – |
| CC(C)OC(=O)C1C(c2ccc(Cl)cc2)CC2CCC1N2C (configuration not stated) | 1.4 | 250 | 778 | – | 556 | 1000 | 6.04 | 129 | – | – |
| Cc1ccc(C2CC3CCC(C2C(=O)OC(C)C)N3C)cc1 (configuration not stated) | 6.45 | 73.4 | 1930 | – | 299 | 59.9 | 15.3 | – | 944 | – |
| CN1C2CCC1C(C(N)=O)C(c1ccc(Cl)cc1)C2 (configuration not stated) | 11.5 | – | 4270 | 1620 | 371 | – | – | – | 141 | – |
| Cc1ccc(C2CC3CCC(C2C(=O)Oc2ccccc2)N3C)cc1 (configuration not stated) | 3.26 | 278 | 5830 | – | 1790 | 7410 | 9.13 | 1540 | – | – |
| CN1C2CCC1C(C(=O)Oc1ccccc1)C(c1ccc(Cl)cc1)C2 (configuration not stated) | – | 242 | – | – | 1490 | 1180 | 5.25 | 391 | – | – |
| CC(C)OC(=O)C1C(c2ccc(I)cc2)CC2CCC1N2C (configuration not stated) | 0.43 | 41.2 | 285 | 66.8 | 662 | – | 2.79 | – | 155 | 12.5 |
| COC(=O)C1C(c2ccc(Cl)cc2)CC2CCC1N2C (configuration not stated) | – | – | – | – | – | – | 3.68 | 5 | – | – |
| CNC(=O)C1C(OC(=O)c2ccccc2)CC2CCC1N2C (configuration not stated) | 2420 | – | 4210 | 44800 | 1.7 | – | – | – | 18 | – |
| CN1C2CCC1C(C(=O)OC/C=C/c1ccccc1)C(OC(=O)c1ccccc1)C2 (configuration not stated) | 371 | – | 68900 | 368 | 186 | – | – | – | 1 | – |
| Cc1ccc(C2CC3CCC(C2C(N)=O)N3C)cc1 (configuration not stated) | 41.8 | – | 4400 | 6370 | 105 | – | – | – | 152 | – |
| COC(=O)C1C(c2ccc(I)cc2)CC2CCC1N2C (configuration not stated) | 1.26 | 7.51 | 36 | – | 29 | 3.3 | 1.96 | 1.74 | – | – |
